Published values of several laboratories.
Compare with care: the assays were run in different laboratories.
Medium: plasma

SMILES	test system	conditions	Cmax
CC(C)n1cc(C#N)c2cc(-n3cc(C(=O)O)cn3)ccc21	human	oral, 50 mg, single dose, fasted, healthy volunteers	1440 ng/mL
Cc1ccc(C(=O)N(CCCN)[C@@H](c2oc3cc(Cl)ccc3c(=O)c2Cc2ccccc2)C(C)C)cc1	human	intravenous, 8 mg/m², single dose, patients, infusion	803 ng/mL
CCc1nc2c(C)cc(N3CCN(CC(=O)N4CC(O)C4)CC3)cn2c1N(C)c1nc(-c2ccc(F)cc2)c(C#N)s1	human	oral, 600 mg, single dose, fasted, healthy volunteers	5800 ng/mL
CO[C@@H]1[C@H](OC(=O)N2CC(CCN3CCOCC3)C2)CC[C@]2(CO2)[C@H]1[C@@]1(C)O[C@@H]1CC=C(C)C	human	subcutaneous, 0.6 mg, single dose, healthy volunteers	2.28 ng/mL
CCCCC[C@H](O)CC[C@@H]1[C@H]2Cc3cccc(OCC(=O)O)c3C[C@H]2C[C@H]1O	human	inhaled, 36 µg, single dose, healthy volunteers	0.87 ng/mL
CCCOc1ccc([C@H]2CNC(=O)N2c2ccc3[nH]cnc3c2)cc1	human	oral, 200 mg, fasted, healthy volunteers	989 ng/mL
COc1ccc(-n2nc(C(N)=O)c3c2C(=O)N(c2ccc(N4CCCCC4=O)cc2)CC3)cc1	human	oral, 10 mg, healthy volunteers	261 ng/mL
CCCCC1=NC2(CCCC2)C(=O)N1Cc1ccc(-c2ccccc2S(=O)(=O)Nc2noc(C)c2C)c(COCC)c1	human	oral, 200 mg, single dose, fasted, healthy volunteers	5150 ng/mL
CC(C)(C(=O)N1CCOc2c(C#N)cncc2C1)C(F)F	human	oral, 10 mg, single dose, fasted, healthy volunteers	116 ng/mL
FC(F)(F)c1ccc(CNc2ccc(Cc3c[nH]c4ncc(Cl)cc34)cn2)cn1	human	oral, 600 mg, multiple doses, patients	3660 ng/mL
Oc1cc(O)c2c(c1)O[C@@H](c1ccc(O)c(O)c1)[C@@H](O)C2	human	oral, 30 mg, single dose	0.7 ng/mL
NS(=O)(=O)NCCNc1nonc1C(=NO)Nc1ccc(F)c(Br)c1	human	oral, 600 mg, multiple doses, twice daily, steady state, patients	4820 nM
CC(C)(Sc1ccncc1-c1ccc(C#N)c2ccccc12)C(=O)O	male human	oral, 20 mg, single dose, fed, healthy volunteers	181 ng/mL
CS(=O)(=O)CCNCc1ccc(-c2ccc3ncnc(Nc4ccc(OCc5cccc(F)c5)c(Cl)c4)c3c2)o1	human	oral, 500 mg, multiple doses, twice daily, steady state, patients	2370 ng/mL
COc1ccc([C@@H]2CN(C(=O)[C@@H](O)CO)C[C@@]2(C)[C@@H](C)O)cc1OC1CN(c2ccc(C)cn2)C1	human	oral, 5 mg, single dose, healthy volunteers	213 ng/mL
CCn1c(=O)c(-c2cc(NC(=O)Nc3ccccc3)c(F)cc2Br)cc2cnc(NC)cc21	human	oral, 30 mg, single dose, patients	133 ng/mL
CO[C@H]1CC[C@H](N2C(=O)CNc3ncc(-c4ccc(C(C)(C)O)nc4)nc32)CC1	human	oral, 60 mg, patients	319 ng/mL

SMILES	test system	conditions	Cmax
Cn1c(=O)oc2ccc(-c3ccc(C[C@@H](C#N)NC(=O)[C@@H]4CNCCCO4)cc3)cc21	male human	oral, 50 mg, single dose, healthy volunteers	1040 nM
CC(C)(O)c1ccccc1-c1ccc2[nH]c(/C=C/c3ccc(C(F)(F)F)cc3)nc2c1	male human	oral, 225 mg, single dose, fasted, healthy volunteers	525 ng/mL
Cn1cc(-c2ccc(S(=O)(=O)[C@@H]3C[C@@H](C(=O)NC4(C#N)CC4)N(C(=O)C4(C(F)(F)F)CC4)C3)c(C(F)(F)F)c2)cn1	human	oral, 30 mg, single dose, fasted, healthy volunteers	212 ng/mL
N#CN1C[C@H](n2nc(-c3ccc(Oc4ccc(Cl)cn4)cc3)c(C(N)=O)c2N)CCC12CC2	human	oral, 600 mg, fed	1020 ng/mL
Br.Cc1ccc(Sc2ccccc2N2CCNCC2)c(C)c1	human	oral, 20 mg, multiple doses, steady state, healthy volunteers	33 ng/mL
COCCOc1cnc2ccn([C@H](C)c3nnc4c(F)cc(-c5cnn(C)c5)cn34)c(=O)c2c1	human	oral, 100 mg, multiple doses, once daily, patients	2300 ng/mL
COc1cc2c(Nc3ccc(Br)cc3F)ncnc2cc1OCC1CCN(C)CC1	human	oral, 65 mg/m², multiple doses, once daily, steady state, patients	868 ng/mL
C#Cc1cccc(Nc2ncnc3cc(OCCOC)c(OCCOC)cc23)c1	human	oral, 50 mg, patients	1170 nM
COc1cc(C(=O)NC2CCN(C)CC2)c(F)cc1Nc1ncc(C(F)(F)F)c(Oc2cccc3c2C(=O)N(C)C3)n1	human	oral, 10 mg, multiple doses, once daily, steady state, patients	59.2 nM
COc1cc2c(cc1OC)CN(CCc1ccc(NC(=O)c3cc(OC)c(OC)cc3NC(=O)c3cnc4ccccc4c3)cc1)CC2	human	intravenous, 2 mg/kg, patients	2500 nM
C/C(=C\c1csc(C)n1)[C@@H]1C[C@@H]2O[C@]2(C)CCC[C@H](C)[C@H](O)[C@@H](C)C(=O)C(C)(C)[C@@H](O)CC(=O)N1	human	intravenous, 20 mg/m², patients	249 ng/mL
CNCc1ccc(-c2[nH]c3cc(F)cc4c3c2CCNC4=O)cc1	human	oral, 600 mg twice daily, multiple doses, steady state	8190 nM
O=C(Nc1c(Cl)cncc1Cl)c1ccc(OC(F)F)c(OCC2CC2)c1	human	oral, 0.5 mg, single dose, fasted	12.5 ng/mL
CC(=O)Oc1ccccc1C(=O)O	human	oral, 650 mg, healthy volunteers	3480 ng/mL
CO[C@H]1/C=C\C=C(/C)C(=O)NC2=CC(=O)C(NCCN(C)C)=C(C[C@@H](C)C[C@H](OC)[C@H](O)[C@@H](C)/C=C(\C)[C@@H]1OC(N)=O)C2=O	human	intravenous, 12 mg/m², patients, infusion	196 ng/mL
C[C@@]1(c2cc(NC(=O)c3ccc(C#N)cn3)ccc2F)C=CSC(N)=N1	human	oral, 30 mg, single dose	148 ng/mL
